Assay results reported in ChEMBL document CHEMBL1147147 (J Med Chem, 2007).

How the values were obtained:
[1] = tested on: Clostridium botulinum; test: Inhibition of botulinum neurotoxin serotype A light chain metalloprotease at 50 uM
In short: (§1)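 Percent inhibition of BoNT/A light chain metalloprotease activity was measured at a single inhibitor concentration, by a method described in earlier work, in duplicate.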

[2] = Inhibition of botulinum neurotoxin serotype A light chain metalloprotease; design: species or system Clostridium botulinum
In short: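 Metalloprotease activity of the BoNT/A light chain was measured by a method described in earlier work. IC50 was derived from concentration-versus-inhibition plots using seven or nine concentrations per inhibitor, averaged from duplicate determinations.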

[3] = tested on: Clostridium botulinum; test: Inhibition of botulinum neurotoxin serotype A light chain metalloprotease at 20 uM; in short: as §1

SMILES	inhibition [1] [%]	IC50 [2] [µM]	inhibition [3] [%]
COC(=O)CCC(C)[C@H]1CC[C@H]2[C@@H]3[C@H](OC(C)=O)C[C@@H]4C[C@H](OCCNCCNc5ccnc6cc(Cl)ccc56)CC[C@]4(C)[C@H]3CC(OC(C)=O)[C@]12C (stereo partly specified)	62	–	–
COC(=O)CCC(C)[C@H]1CC[C@H]2[C@@H]3[C@H](OC(C)=O)C[C@@H]4C[C@H](NCCNc5ccnc6cc(Cl)ccc56)CC[C@]4(C)[C@H]3C[C@H](OC(C)=O)[C@]12C (stereo partly specified)	90	7	–
Clc1ccc2c(NCCCN(CCCNc3ccnc4cc(Cl)ccc34)CCCNc3ccnc4cc(Cl)ccc34)ccnc2c1	–	3.2	67
COC(=O)CCC(C)[C@H]1CC[C@H]2[C@@H]3[C@H](OC(C)=O)C[C@@H]4C[C@H](OCCNc5ccnc6cc(Cl)ccc56)CC[C@]4(C)[C@H]3CC(OC(C)=O)[C@]12C (stereo partly specified)	9	–	–
Nc1ccnc2cc(Cl)ccc12	12	–	–
COC(=O)CCC(C)[C@H]1CC[C@H]2[C@@H]3[C@H](OC(C)=O)C[C@@H]4C[C@H](OC(C)=O)CC[C@]4(C)[C@H]3C[C@H](OC(C)=O)[C@]12C (stereo partly specified)	0	–	–
COC(=O)CCC(C)[C@H]1CC[C@H]2[C@@H]3[C@H](OC(C)=O)C[C@@H]4C[C@@H](NCCNc5ccnc6cc(Cl)ccc56)CC[C@]4(C)[C@H]3C[C@H](OC(C)=O)[C@]12C (stereo partly specified)	80	17	–
COC(=O)CCC(C)[C@H]1CC[C@H]2[C@@H]3[C@H](OC(C)=O)C[C@@H]4C[C@H](N)CC[C@]4(C)[C@H]3C[C@H](OC(C)=O)[C@]12C (stereo partly specified)	13	–	–
